Screens (PubChem BioAssay)
Sampled rows, rich in hits. Any-hit rate of the full collection: about 2.3%.
TRPC4 agonist – TRPC4 (mouse) channel activation. Q9QUQ5. HEK293 TRPC4beta/mu-opioid, Fluo4 calcium fluorescence; active compounds read high. B-score at 10 µM. 0.49% of 310,000 active;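 active = B-score above 5 SD of library B-scores, and initial fluorescence ratio not above library mean plus 5 SD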;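 also: positive B-score marks a calcium rise read as TRPC4 activation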
Target sequence (Q9QUQ5 whole entry, looked up): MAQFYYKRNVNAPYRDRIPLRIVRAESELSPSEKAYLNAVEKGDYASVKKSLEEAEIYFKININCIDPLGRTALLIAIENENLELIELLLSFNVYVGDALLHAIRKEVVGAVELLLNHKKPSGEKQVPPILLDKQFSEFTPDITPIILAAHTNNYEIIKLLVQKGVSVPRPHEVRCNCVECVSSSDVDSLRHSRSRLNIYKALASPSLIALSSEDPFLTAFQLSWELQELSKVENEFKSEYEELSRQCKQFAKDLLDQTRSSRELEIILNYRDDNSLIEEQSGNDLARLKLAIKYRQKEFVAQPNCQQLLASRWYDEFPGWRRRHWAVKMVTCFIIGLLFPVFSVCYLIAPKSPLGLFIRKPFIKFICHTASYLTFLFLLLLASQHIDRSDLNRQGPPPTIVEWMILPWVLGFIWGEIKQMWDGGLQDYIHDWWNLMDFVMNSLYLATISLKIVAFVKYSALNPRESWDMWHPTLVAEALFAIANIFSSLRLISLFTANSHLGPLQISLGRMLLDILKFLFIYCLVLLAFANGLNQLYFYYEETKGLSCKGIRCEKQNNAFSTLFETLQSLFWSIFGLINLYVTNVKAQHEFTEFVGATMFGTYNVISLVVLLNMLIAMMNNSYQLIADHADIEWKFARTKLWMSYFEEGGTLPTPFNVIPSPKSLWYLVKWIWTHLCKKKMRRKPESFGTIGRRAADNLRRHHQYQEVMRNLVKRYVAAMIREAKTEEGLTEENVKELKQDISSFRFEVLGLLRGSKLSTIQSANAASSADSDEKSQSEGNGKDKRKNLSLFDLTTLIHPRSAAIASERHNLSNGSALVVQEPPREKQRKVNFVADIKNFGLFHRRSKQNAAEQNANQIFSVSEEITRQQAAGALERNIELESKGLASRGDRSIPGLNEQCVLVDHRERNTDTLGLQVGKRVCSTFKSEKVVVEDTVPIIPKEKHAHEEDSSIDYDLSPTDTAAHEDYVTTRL
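Test system: HEK293 cells stably co-expressing mouse TRPC4beta and mu-opioid receptor | Schedule: Fluo4 dye loading 45 min at room temperature, 110 s recording | Measured by: Kinetic Fluo4 calcium fluorescence, 5 s baseline at 1 Hz | Evaluation: B score of integrated ratio | Controls: Buffer (low) and maximal DAMGO (high)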
TRPC6 inhibitor – inhibitors of mouse TRPC6 channel; HEK293-TRPC6, membrane potential dye, ACh-evoked depolarization; active compounds read low; 1.1% of 310,000 active; B-score at 10 µM;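 active = B-score under library mean minus 3 SD, initial fluorescence not abnormally high, positive integrated signal ratio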;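 also: B-score derived from integrated fluorescence ratio over the kinetic read; more negative B-score means stronger inhibition of depolarization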
TRPC4 inh – inhibitors of mouse TRPC4 channel; Q9QUQ5; HEK293 TRPC4beta/mu-opioid, DAMGO-evoked Fluo4 calcium flux; active compounds read low; B-score at 10 µM; 0.39% of 300,000 active; AID 2247;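 active = B-score over 3 SD under the library average, no early fluorescence shift, positive overall ratio signal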
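System: stable TRPC4beta/mu-opioid receptor HEK293 cells; Dosing: single-point compound dosing; Measured by: Fluo4 Ca2+ flux fluorescence; Read-out basis: per-well B score of integrated baseline-normalized Fluo4 ratio.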
TRPC6 activator – mouse TRPC6 channel activation; 0.13% of 310,000 active; B-score at 10 µM; AID 2550; HEK293-TRPC6 membrane potential dye fluorescence; active compounds read high;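 active = B-score of the integrated fluorescence ratio above library mean plus 3 SD, and starting fluorescence ratio within library mean plus 5 SD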;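 also: higher score means more depolarization so channel activation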
TRPC4 potent – allosteric potentiators of mouse TRPC4 channel. 0.42% of 310,000 active. HEK293 TRPC4beta/mu-opioid, DAMGO EC20, Fluo-4 Ca2+ flux; active compounds read high. Q9QUQ5. B-score at 10 µM;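 active = B-score of calcium response area above 5 SD of library B-scores, with initial fluorescence ratio within 5 SD of library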;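 also: B-score of integrated fluorescence ratio over time as area under calcium response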
TRPC4 sel inh 2 – second check of whether TRPC6 inhibitors also affect mouse TRPC4 | shares compounds with TRPC6 inhibitor | HEK293 TRPC4/MOR, membrane potential dye fluorescence; channel activated by saturating DAMGO dose | inhibition, % at 10 µM | 42% of 920 active | AID 2776;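 active = compounds whose fluorescence signal differed from control wells by over 3 SD, either direction, in both duplicate plates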
TRPC4 spec – selectivity of TRPC6 inhibitors: effect on mouse TRPC4 | AID 2777 | activity change, negative = inhibition, % at 10 µM | 61% of 920 active | shares compounds with TRPC6 inhibitor | HEK293 TRPC4/mu-opioid, membrane potential fluorescence;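 active = rise or fall in signal beyond 3 SD of buffer-only wells in both replicate plates, either sign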;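 also: integrated kinetic ratio of fluorescence range over baseline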
HEK293 MPD ctr 2-1 – parental HEK293 nonspecific activity of TRPC6 inhibitors, second screen; AID 2779; parental HEK293 membrane potential dye fluorescence; maximal acetylcholine challenge after compound addition; 31% of 920 active; shares compounds with TRPC6 inhibitor; signal change vs control, % at 10 µM;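 active = membrane potential signal moving either way by over 3 SD of the maximum-effect control, in both duplicate plates, meaning non-specific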
HEK293 MPD ctr-1 – checks TRPC6 inhibitor effects in parental HEK293 cells. shares compounds with TRPC6 inhibitor. 60% of 920 active. membrane potential signal change, % at 10 µM. parental HEK293 membrane potential dye fluorescence;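 active = membrane potential signal shifting up or down by more than 3 SD of buffer-only wells, on both duplicate plates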
HEK293 MPD ctr-2 – checks TRPC6 modulator effects in parental HEK293 cells. shares compounds with TRPC6 inhibitor. 51% of 2,400 active. membrane potential dye fluorescence. membrane potential signal change, % at 10 µM;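 active = membrane potential signal moves up or down beyond 5 SD from buffer-only wells, on both duplicate plates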
HEK293 MPD ctr 2-2 – second counter-screen for TRPC6 modulators: effect in parental HEK293 cells. shares compounds with TRPC6 inhibitor. membrane potential dye fluorescence; after compound, maximal acetylcholine stimulation. inhibition, % at 10 µM. 14% of 2,400 active;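 active = membrane potential signal drops by more than 5 SD from the mean control signal, in both duplicate plates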;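 also: plate controls were acetylcholine ECmax control wells for no effect and buffer only wells for full effect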
TRPC4/MOR mod – mouse TRPC4 off-target activity of TRPC6 modulators; percent change from control (negative = decrease, positive = increase), % at 10 µM; 69% of 2,400 active; HEK293 TRPC4/mu-opioid, membrane potential fluorescence; shares compounds with TRPC6 inhibitor;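 active = membrane potential signal moved up or down beyond 5 SD of buffer control wells, in both duplicate plates, actives on both sides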;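 also: plate controls were assay buffer wells for no effect and DAMGO maximal-effect wells for full effect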
TRPC4/MOR inh 2 – second selectivity test of TRPC6 modulators against mouse TRPC4; HEK293 TRPC4/mu-opioid, membrane potential dye fluorescence; stimulated with maximal-effect DAMGO; 55% of 2,400 active; shares compounds with TRPC6 inhibitor; inhibition, % at 10 µM;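 active = drop in membrane potential signal beyond 5 SD of the control wells in both duplicate plates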;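 also: TRPC4 counter screen for TRPC6 hits run under conditions tuned for TRPC6 not TRPC4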
TRPC6 inh conf – mouse TRPC6 inhibitor confirmation | shares compounds with TRPC6 inhibitor | HEK293-TRPC6, membrane potential dye, ACh-evoked depolarization | inhibition, % at 10 µM | 43% of 3,300 active;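 active = fluorescence ratio falls more than 5 SD below the full-stimulation control mean, in both duplicate runs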;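 also: integrated fluorescence ratio of peak minus minimum over baseline after agonist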
TRPC6 act confirm – confirmation of mouse TRPC6 activators | shares compounds with TRPC6 inhibitor | HEK293-TRPC6 membrane potential dye fluorescence, FDSS | activation, % at 10 µM | 11% of 2,800 active | AID 488961;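 active = ratio signal rise beyond 5 SD above unstimulated control wells' mean, seen in both duplicate runs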;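 also: plate controls were buffer EC0 wells for no effect and acetylcholine ECmax response for full effect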
Active calls of the source: *; i = inactive; / = no result shown; + = active, no number.

SMILES	TRPC4 agonist	TRPC6 inhibitor	TRPC4 inh	TRPC6 activator	TRPC4 potent	HEK293 MPD ctr-2	HEK293 MPD ctr 2-2	TRPC4/MOR mod	TRPC4/MOR inh 2	TRPC6 inh conf	TRPC6 act confirm	others
O=C(Nc1ccccc1C(=O)N1CCCCC1)c1ccccc1C(F)(F)F	i	i	i	i	i	/	/	/	/	/	/
Nc1ccc(N=Nc2ccccc2O)c(N)c1	i	-6.54*	i	i	i	-174.0%*	i	27.5%*	98.5%*	i	i
CCCn1c(=N)n(CC(=O)c2ccc(Cl)cc2)c2ccccc21	i	-7.3*	i	i	i	/	/	/	/	i	i	TRPC4 sel inh 2=25.5%*;TRPC4 spec=35.3%*;HEK293 MPD ctr 2-1=257.5%*;HEK293 MPD ctr-1=3.4%*
COc1nc(N(c2ccccc2)c2ccccc2)nc(-n2ccnc2)n1	i	i	i	11.5*	i	372.5%*	59.0%*	64.0%*	i	i	132.5%*
COC(=O)c1ccccc1NC(=O)CN1CCC(NC(=O)c2ccc(C)cc2)CC1	i	i	i	i	i	/	/	/	/	/	/
COCCNC(=S)Nc1ccc2nc(N3CCCC3)cc(C)c2c1	i	-6.16*	i	i	i	-135.0%*	82.0%*	-26.0%*	40.5%*	71.0%*	i
COc1ccccc1OCC(=O)NCCS(=O)(=O)N1CCN(c2ccc(F)cc2)CC1	i	-5.42*	i	i	i	i	i	i	i	i	i
O=C(Nc1ccccc1Cl)C1CCN(S(=O)(=O)c2cccc3nonc23)CC1	i	i	i	i	i	/	/	/	/	/	/
O=C1C=CC(=O)N1c1ccc(Sc2ccc([N+](=O)[O-])cc2)cc1	i	i	i	i	i	/	/	/	/	/	/
CCOc1ccc(-n2nc3c(Cl)nnc(C)c3c2C)cc1	i	-6.7*	i	i	i	i	i	i	i	i	i
Cc1nc(Cl)c(C(=O)NCc2ccccc2)c(C)c1Cl	i	i	i	i	i	/	/	/	/	/	/
COc1ccc(N2C(=O)CSC2c2ccc([N+](=O)[O-])cc2)cc1 (stereo unspecified)	i	i	i	i	i	/	/	/	/	/	/
CC(C)(C)c1ccc(C(CC(=O)O)NC(=O)Cc2ccc(Cl)cc2)cc1 (stereo unspecified)	i	i	i	i	i	/	/	/	/	/	/
COc1ccc(-c2csc(N(CCCN(C)C)C(=O)c3ccc(Br)cc3)n2)cc1	i	i	i	i	i	/	/	/	/	/	/
CC(C)(C)CN1CCN(Cc2cccnc2)CC1CCO (stereo unspecified)	i	i	i	i	i	/	/	/	/	/	/
CCN(CC)c1ccc(C2Nc3cccc4cccc(c34)N2)cc1	i	-5.46*	i	i	i	i	i	i	i	i	i
O=C(Nc1ccccc1)NN(C(=O)CCl)c1ccccc1	i	i	i	i	i	/	/	/	/	/	/
O=C(Nc1cc(Cl)ccc1-n1cncn1)c1ccc([N+](=O)[O-])o1	i	i	i	i	i	/	/	/	/	/	/
O=C(CCCC1=NS(=O)(=O)c2ccccc2N1)N1CCN(c2ccccc2)CC1	i	-5.67*	i	i	i	i	i	i	i	47.0%*	/
CCCCCOc1ccc(/C=C/c2c([N+](=O)[O-])c(=O)n(C)c(=O)n2C)cc1	i	i	i	i	i	/	/	/	/	/	/
OC(CCN1CCCCC1)(c1ccccc1)c1ccccc1	i	-7.08*	i	i	i	/	/	/	/	73.7%*	/	TRPC4 sel inh 2=i;TRPC4 spec=17.3%*;HEK293 MPD ctr 2-1=-7.0%*;HEK293 MPD ctr-1=12.0%*
CCCCc1nc2ccccc2c(N)c1CCC (tested in a mixture with another compound)	i	-7.63*	-6*	i	i	/	/	/	/	59.2%*	i	TRPC4 sel inh 2=15.0%*;TRPC4 spec=i;HEK293 MPD ctr 2-1=i;HEK293 MPD ctr-1=0.7%*
Cc1ccc(Nc2nc(N)c3ccccc3n2)cc1Cl	i	-6.5*	i	i	i	-127.5%*	83.0%*	-35.0%*	79.0%*	75.0%*	i
Cc1cccc(C)c1OCCNC(=O)c1ccc2ccccc2n1	i	-13.4*	i	12.5*	i	149.5%*	i	i	44.0%*	91.0%*	77.5%*
COc1ccccc1OCC(O)Cn1c(=N)n(Cc2ccccc2)c2ccccc21 (stereo unspecified)	i	-6.41*	i	i	i	122.0%*	i	46.0%*	102.0%*	51.5%*	/
CCCCOc1ccc(C(=O)OC2CC(C)N(C)CC2C)cc1 (stereo unspecified)	i	i	i	15.1*	i	253.0%*	i	49.5%*	47.5%*	i	120.0%*
COc1ccc(CCC(C)NC2CCCCCCC2)cc1 (stereo unspecified)	i	-5.71*	i	i	i	289.0%*	i	64.5%*	76.0%*	56.0%*	/
O=C(CSc1ccc(Cl)cc1)N/N=C/c1ccc([N+](=O)[O-])o1	i	i	i	i	i	/	/	/	/	/	/
Cc1ccc(/C(C#N)=C\c2ccc(N3CCOCC3)o2)cc1	i	i	i	27.1*	i	419.5%*	i	97.5%*	i	i	115.0%*
